Measurements from ChEMBL document CHEMBL1122510, “Actinidin hydrolysis of substituted-phenyl hippurates: a quantitative structure-activity relationship and graphics comparison with hydrolysis by papain” (J Med Chem, 1984).

Assay: Michaelis constant for Actinidin-catalyzed hydrolysis
Type: ADME
Procedure, shortened: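 Actinidin purified in-house from kiwi fruit, stored as crystal suspension in 0.1 M sodium phosphate pH 6 with 20% ammonium sulfate; diluted, activated with aqueous DTE (~15 mg/mL), then diluted in 0.1 M sodium phosphate pH 6.0. Substituted-phenyl hippurate added in CH3CN to enzyme-buffer at 25 °C; initial hydrolysis rates read spectrophotometrically at ≥8 substrate concentrations.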

Row | Structure (SMILES) | Log 1/Km
1 | CC(=O)Nc1cccc(OC(=O)CNC(=O)c2ccccc2)c1 | 3.18
2 | O=C(CNC(=O)c1ccccc1)Oc1ccc(F)cc1 | 2.72
3 | CC(C)(C)c1cccc(OC(=O)CNC(=O)c2ccccc2)c1 | 3.66
4 | N#Cc1ccc(OC(=O)CNC(=O)c2ccccc2)cc1 | 3.62
5 | NS(=O)(=O)c1cccc(OC(=O)CNC(=O)c2ccccc2)c1 | 3.42
6 | Cc1ccc(OC(=O)CNC(=O)c2ccccc2)cc1 | 2.95
7 | NC(=O)c1cccc(OC(=O)CNC(=O)c2ccccc2)c1 | 3.15
8 | Nc1ccc(OC(=O)CNC(=O)c2ccccc2)cc1 | 2.55
9 | O=C(CNC(=O)c1ccccc1)Oc1cccc(Cl)c1 | 3.63
10 | O=C(CNC(=O)c1ccccc1)Oc1cc(Cl)cc(Cl)c1 | 3.84
11 | O=C(CNC(=O)c1ccccc1)Oc1ccccc1 | 2.77
12 | O=C(CNC(=O)c1ccccc1)Oc1cccc([N+](=O)[O-])c1 | 3.53
13 | O=C(CNC(=O)c1ccccc1)Oc1cc(Cl)c(Cl)c(Cl)c1 | 4.01
14 | Cc1cc(C)cc(OC(=O)CNC(=O)c2ccccc2)c1 | 3.37
15 | CC(=O)c1ccc(OC(=O)CNC(=O)c2ccccc2)cc1 | 3.47
16 | CCc1cc(C)cc(OC(=O)CNC(=O)c2ccccc2)c1 | 3.52
17 | O=C(CNC(=O)c1ccccc1)Oc1cccc(F)c1 | 3.01
18 | O=C(CNC(=O)c1ccccc1)Oc1cc([N+](=O)[O-])cc([N+](=O)[O-])c1 | 3.9
19 | NS(=O)(=O)c1ccc(OC(=O)CNC(=O)c2ccccc2)cc1 | 3.22
20 | O=C(CNC(=O)c1ccccc1)Oc1ccc(Cl)cc1 | 3.04
21 | O=C(CNC(=O)c1ccccc1)Oc1cccc(C(F)(F)F)c1 | 3.47
22 | COc1cc(OC)cc(OC(=O)CNC(=O)c2ccccc2)c1 | 3.6
23 | O=C(CNC(=O)c1ccccc1)Oc1cccc(I)c1 | 3.93
24 | COc1ccc(OC(=O)CNC(=O)c2ccccc2)cc1 | 2.87
25 | O=C(CNC(=O)c1ccccc1)Oc1ccc([N+](=O)[O-])cc1 | 3.8
26 | N#Cc1cccc(OC(=O)CNC(=O)c2ccccc2)c1 | 3.08
27 | Cc1cccc(OC(=O)CNC(=O)c2ccccc2)c1 | 3.26
28 | NC(=O)c1ccc(OC(=O)CNC(=O)c2ccccc2)cc1 | 3.47
29 | O=C(CNC(=O)c1ccccc1)Oc1cccc(Br)c1 | 3.64
